From ChEMBL document CHEMBL1150421, “Synthesis and analgesic/anti-inflammatory evaluation of fused heterocyclic ring systems incorporating phenylsulfonyl moiety” (2008)

Tests used:
Mus musculus [1] = assay: Analgesic activity in Albino mouse at 50 mg/kg, po assessed as thermal stimuli reaction time change after 30 mins by hot plate method relative to basal level; assay type: functional
Method in brief: (§1)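 Hot-plate at 52 °C ± 0.1 °C with a 60 s cut-off, six mice per group. Dosing was oral, 50 mg/kg in 2% Tween 80. Latency to paw licking or jumping was recorded before dosing and at 0.5, 1 and 2 h. Results are given as % change from the pre-drug value, with one-way ANOVA and Duncan's test (P < 0.05).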

Mus musculus [2] = assay: Analgesic activity in Albino mouse at 50 mg/kg, po assessed as thermal stimuli reaction time change after 30 mins by hot plate method relative to indomethacin; assay type: functional
Mus musculus [3] = assay: Analgesic activity in Albino mouse at 50 mg/kg, po assessed as thermal stimuli reaction time change after 1 hr by hot plate method relative to basal level; assay type: functional; method in brief: as §1
Mus musculus [4] = assay: Analgesic activity in Albino mouse at 50 mg/kg, po assessed as thermal stimuli reaction time change after 1 hr by hot plate method relative to indomethacin; assay type: functional
Mus musculus [5] = assay: Analgesic activity in Albino mouse at 50 mg/kg, po assessed as thermal stimuli reaction time change after 2 hrs by hot plate method relative to basal level; assay type: functional; method in brief: as §1
Mus musculus [6] = assay: Analgesic activity in Albino mouse at 50 mg/kg, po assessed as thermal stimuli reaction time change after 2 hrs mins by hot plate method relative to indomethacin; assay type: functional
Mus musculus [7] = assay: Analgesic activity against visceral pain in Albino mouse assessed as acetic acid-induced writhing at 50 mg/kg, po after 30 mins; assay type: functional
Method in brief: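 Mice (20–25 g, acclimatized 1 week, 12 h light/dark, 21–23 °C) given compound orally at 50 mg/kg as a suspension in 2% Tween 80. Negative controls got water in Tween 80. Visceral pain measured as acetic acid-induced writhing; indomethacin 50 mg/kg was the reference.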

Mus musculus [8] = assay: Analgesic activity against visceral pain in Albino mouse assessed as acetic acid-induced writhing at 50 mg/kg, po after 30 mins relative to indomethacin; assay type: functional
Rattus norvegicus [9] = assay: Antiinflammatory activity in Albino rat assessed as inhibition of carrageenan-induced edema at 50 mg/kg, po after 1 hr
Rattus norvegicus [10] = assay: Antiinflammatory activity in Albino rat assessed as inhibition of carrageenan-induced edema at 50 mg/kg, po after 2 hrs
Rattus norvegicus [11] = assay: Antiinflammatory activity in Albino rat assessed as inhibition of carrageenan-induced edema at 50 mg/kg, po after 3 hrs
Rattus norvegicus [12] = assay: Antiinflammatory activity in Albino rat assessed as inhibition of carrageenan-induced edema at 50 mg/kg, po after 4 hrs
Rattus norvegicus [13] = assay: Antiinflammatory activity in Albino rat assessed as inhibition of carrageenan-induced edema at 50 mg/kg, po after 5 hrs
Rattus norvegicus [14] = assay: Antiinflammatory activity in Albino rat assessed as inhibition of carrageenan-induced edema at 50 mg/kg, po after 6 hrs

| SMILES | Activity (Mus musculus [1]) | Activity (Mus musculus [2]) | Activity (Mus musculus [3]) | Activity (Mus musculus [4]) | Activity (Mus musculus [5]) | Activity (Mus musculus [6]) | Activity (Mus musculus [7]) | Activity (Mus musculus [8]) | inhibition in vivo at 50 mg/kg (Rattus norvegicus [9]) | inhibition in vivo at 50 mg/kg (Rattus norvegicus [10]) | inhibition in vivo at 50 mg/kg (Rattus norvegicus [11]) | inhibition in vivo at 50 mg/kg (Rattus norvegicus [12]) | inhibition in vivo at 50 mg/kg (Rattus norvegicus [13]) | inhibition in vivo at 50 mg/kg (Rattus norvegicus [14]) |
| --- | --- | --- | --- | --- | --- | --- | --- | --- | --- | --- | --- | --- | --- | --- |
| Cc1ccc(-c2c(S(=O)(=O)c3ccccc3)cnc3cc(-c4ccccc4)nn23)cc1 | 15.2% | 0.35 | 18.6% | 0.24 | 15.2% | 0.19 | 28% | 0.32 | 42.5% | 41% | 36.4% | 22.6% | 28.2% | 15.5% |
| Cc1ccc(-c2c(S(=O)(=O)c3ccccc3)cnc3cc(-c4ccc(Br)cc4)nn23)cc1 | 29% | 0.67 | 56.4% | 0.73 | 56.4% | 0.7 | 65.2% | 0.76 | 74.1% | 72.6% | 69.2% | 26.6% | 31.7% | 54.3% |
| Cc1ccc(-c2c(S(=O)(=O)c3ccccc3)cnc3ncnn23)cc1 | 7.1% | 0.16 | 5.3% | 0.06 | 0% | 0 |  | 0 | 7.5% | 5.2% | 4.4% | 3.3% | 2.4% | 1.9% |
| Cc1ccc(-c2c(S(=O)(=O)c3ccccc3)cnc3cc(C)nn23)cc1 | 16% | 0.37 | 16% | 0.21 | 5.3% | 0.07 | 30% | 0.35 | 25.8% | 25.2% | 23.2% | 14% | 8.1% | 8.7% |
| Cc1ccc(-c2c(S(=O)(=O)c3ccccc3)cnc3c(Br)c(-c4ccccc4)nn23)cc1 | 43.8% | 1.02 | 78% | 1.02 | 68.4% | 0.84 | 85.6% | 0.99 | 65.5% | 61% | 54.8% | 12.5% | 0% | 6.6% |
| O=S(=O)(c1ccccc1)c1cnc2cc(-c3ccc(Cl)cc3)nn2c1-c1ccc(Br)cc1 | 33% | 0.77 | 72.2% | 0.93 | 51.8% | 0.63 | 66.7% | 0.77 | 24.2% | 24.7% | 24.8% | 18.6% | 13.8% | 13.2% |
| Cc1ccc(-c2c(S(=O)(=O)c3ccccc3)cnc3nc4ccccc4n23)cc1 | 9.2% | 0.21 | 23% | 0.3 | 21.5% | 0.26 | 9.1% | 0.1 | 7.3% | 5% | 4.2% | 0% | 0% | 0% |
| O=S(=O)(c1ccccc1)c1cnc2ncnn2c1-c1ccc(Br)cc1 | 5.4% | 0.12 | 6.8% | 0.08 | 5.4% | 0.06 | 10.8% | 0.12 | 2.2% | 4.2% | 1.6% | 1.3% | 0.8% | 0.9% |
| Cc1ccc(-c2cc3ncc(S(=O)(=O)c4ccccc4)c(-c4ccc(C)cc4)n3n2)cc1 | 25% | 0.58 | 67.1% | 0.87 | 57.5% | 0.71 | 74.4% | 0.86 | 54.6% | 42.6% | 31.2% | 20% | 17% | 11.6% |
| Cc1cc2ncc(S(=O)(=O)c3ccccc3)c(-c3ccc(Br)cc3)n2n1 | 27% | 0.63 | 44.1% | 0.57 | 39.7% | 0.49 | 56.4% | 0.65 | 7.4% | 5.2% | 4.4% | 0% | 0% | 0% |
| COc1ccc2c(c1)c(CC(=O)O)c(C)n2C(=O)c1ccc(Cl)cc1 [INDOMETHACIN] | 43% |  | 77.2% |  | 81% |  | 85.8% |  | 77% | 56% | 44% | 28.7% | 28.4% | 50% |
